Measurements reported in ChEMBL document CHEMBL4304751, “Discovery of Novel Pyrido-pyridazinone Derivatives as FER Tyrosine Kinase Inhibitors with Antitumor Activity” (ACS Med Chem Lett, 2019).
≈ marks a conversion by molar mass, not a printed value. Values belong to the compound of their own block, whether it stands above or below them.

How the values were obtained:
[1] = Growth inhibition of mouse mock transfected BA/F3 cells assessed as decrease in cell viability after 3 days by luminescence based CellTiter-Glo assay; set-up: species or system BaF3
Method in brief: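 Ba/F3 growth inhibition run as quadruplicate experiments. GI50 fitted with 95% confidence intervals.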

[2] = target: T1, Tyrosine-protein kinase Fer (Homo sapiens, UniProt P16591); assay: Inhibition of recombinant N-terminal His-tagged human FER (SH2 domain to C-terminal) expressed in Escherichia coli assessed as decrease in FL-Peptide22 substrate phosphorylation incubated for 90 mins
Target sequence in this assay (P16591 whole entry, the tested form may be a part): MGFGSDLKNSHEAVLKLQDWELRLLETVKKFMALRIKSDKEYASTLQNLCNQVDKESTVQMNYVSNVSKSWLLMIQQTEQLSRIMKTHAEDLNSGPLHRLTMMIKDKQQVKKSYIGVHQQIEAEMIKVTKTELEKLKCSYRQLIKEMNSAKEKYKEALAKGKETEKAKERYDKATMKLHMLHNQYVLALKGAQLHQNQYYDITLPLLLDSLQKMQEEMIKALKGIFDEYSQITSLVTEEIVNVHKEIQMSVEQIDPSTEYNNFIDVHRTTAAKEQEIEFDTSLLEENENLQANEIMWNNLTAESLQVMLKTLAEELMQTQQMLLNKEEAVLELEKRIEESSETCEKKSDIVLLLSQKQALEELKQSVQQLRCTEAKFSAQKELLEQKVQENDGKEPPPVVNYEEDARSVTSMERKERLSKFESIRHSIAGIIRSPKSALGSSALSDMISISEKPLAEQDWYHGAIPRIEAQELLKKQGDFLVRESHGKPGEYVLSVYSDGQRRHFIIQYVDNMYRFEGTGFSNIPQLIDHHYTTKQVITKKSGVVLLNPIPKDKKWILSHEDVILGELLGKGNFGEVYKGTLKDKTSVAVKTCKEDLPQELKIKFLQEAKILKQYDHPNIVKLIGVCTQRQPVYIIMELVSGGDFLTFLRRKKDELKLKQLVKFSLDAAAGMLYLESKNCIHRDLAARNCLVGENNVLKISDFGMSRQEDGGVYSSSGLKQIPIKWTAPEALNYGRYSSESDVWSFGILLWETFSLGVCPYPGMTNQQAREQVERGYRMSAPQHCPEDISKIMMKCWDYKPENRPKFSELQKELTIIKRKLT

[3] = target: T1, Tyrosine-protein kinase Fer
Target sequence in this assay (P16591 whole entry, looked up, the tested form may be a part): as the sequence (P16591 whole entry, the tested form may be a part) above

[4] = Metabolic stability in mouse liver microsomes assessed as parent compound remaining at 1 uM after 30 mins relative to control; assay type: ADME, Microsome; conditions: read-out: Stability
Method in brief: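 Test compound at 1.0 μM incubated 30 min with mouse liver microsomes (1.0 mg/mL protein). The fraction of parent remaining is reported.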

[5] = Solubility in buffer at pH 6.8; assay type: physicochemical
Method in brief: (§1)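 Solubility expressed as μg/mL, measured in pH 6.8 buffer and in FaSSIF.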

[6] = Protein binding in BALB/c mouse serum at 10 ug/mL incubated for 4 hrs under shaking condition by LC/MS/MS analysis; assay type: ADME, cell-free; conditions: read-out: PPB
Method in brief: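 Binding determined using serum samples from BALB/c mice.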

[7] = Effective permeability of compound at 5 uM after 24 hrs at pH 7.4 by LC/MS/MS based PAMPA assay; assay type: ADME; conditions: read-out: Peff
[8] = Total plasma clearance in BALB/cAnNCrlCrlj mouse at 1 mg/kg, iv after 24 hrs; assay type: ADME, organism-based
Method in brief: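 Clearance measured after a single intravenous dose of 1 mg/kg in mice.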

[9] = AUC in BALB/cAnNCrlCrlj mouse at 10 mg/kg, po administered via gavage after 24 hrs; assay type: ADME, organism-based; set-up: time < 24 hr, dose 10 mg/kg, route oral; conditions: in vivo
Method in brief: (§2)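 Mouse pharmacokinetics: compound given orally at 10 mg/kg. Unbound plasma concentration is reported as a mean value after oral dosing.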

[10] = Cmax in BALB/cAnNCrlCrlj mouse at 10 mg/kg, po administered via gavage after 24 hrs; assay type: ADME, organism-based; set-up: dose 10 mg/kg, route oral; conditions: in vivo; method in brief: as §2
[11] = Oral bioavailability in BALB/cAnNCrlCrlj mouse at 10 mg/kg administered via gavage after 24 hrs; assay type: ADME, organism-based; conditions: in vivo; method in brief: as §2
[12] = Solubility in FaSSIF; assay type: physicochemical; method in brief: as §1
BaF3 = assay: Antitumor activity against mouse BA/F3 cells expressing myc/His-tagged ETV6-FER kinase domain (452 to 821 residues) allografted in BALB/cAJcl nu/nu mouse assessed as decrease in tumor volume administered orally once per day for 4 days starting from 6 days after tumor cell implantation and measured during compound dosing; assay type: functional, cell-based
[13] = Toxicity in BALB/cAJcl nu/nu mouse allografted with mouse BA/F3 cells expressing myc/His-tagged ETV6-FER kinase domain (452 to 821 residues) assessed as change in body weight loss at 12.5 to 100 mg/kg, po administered once per day for 4 days starting from 6 days after tumor cell implantation and measured during compound dosing; assay type: organism-based; conditions: in vivo
Mus musculus = assay: Unbound plasma concentration in BALB/cAnNCrlCrlj mouse at 10 mg/kg, po administered via gavage after 24 hrs by non-compartmental analysis; assay type: ADME, organism-based; conditions: in vivo; method in brief: as §2
[14] = target: ALK tyrosine kinase receptor (Homo sapiens) (UniProt Q9UM73); assay: Inhibition of recombinant N-terminal GST-fusion protein tagged human ALK cytoplasmic domain (1058 to 1620 residues) expressed in baculovirus expression system assessed as decrease in fluorescence labelled Srctide phosphorylation at 200 nM by off-chip mobility shift assay relative to control
Sequence of ALK tyrosine kinase receptor (Homo sapiens) (Q9UM73 19-1620 limits assumed): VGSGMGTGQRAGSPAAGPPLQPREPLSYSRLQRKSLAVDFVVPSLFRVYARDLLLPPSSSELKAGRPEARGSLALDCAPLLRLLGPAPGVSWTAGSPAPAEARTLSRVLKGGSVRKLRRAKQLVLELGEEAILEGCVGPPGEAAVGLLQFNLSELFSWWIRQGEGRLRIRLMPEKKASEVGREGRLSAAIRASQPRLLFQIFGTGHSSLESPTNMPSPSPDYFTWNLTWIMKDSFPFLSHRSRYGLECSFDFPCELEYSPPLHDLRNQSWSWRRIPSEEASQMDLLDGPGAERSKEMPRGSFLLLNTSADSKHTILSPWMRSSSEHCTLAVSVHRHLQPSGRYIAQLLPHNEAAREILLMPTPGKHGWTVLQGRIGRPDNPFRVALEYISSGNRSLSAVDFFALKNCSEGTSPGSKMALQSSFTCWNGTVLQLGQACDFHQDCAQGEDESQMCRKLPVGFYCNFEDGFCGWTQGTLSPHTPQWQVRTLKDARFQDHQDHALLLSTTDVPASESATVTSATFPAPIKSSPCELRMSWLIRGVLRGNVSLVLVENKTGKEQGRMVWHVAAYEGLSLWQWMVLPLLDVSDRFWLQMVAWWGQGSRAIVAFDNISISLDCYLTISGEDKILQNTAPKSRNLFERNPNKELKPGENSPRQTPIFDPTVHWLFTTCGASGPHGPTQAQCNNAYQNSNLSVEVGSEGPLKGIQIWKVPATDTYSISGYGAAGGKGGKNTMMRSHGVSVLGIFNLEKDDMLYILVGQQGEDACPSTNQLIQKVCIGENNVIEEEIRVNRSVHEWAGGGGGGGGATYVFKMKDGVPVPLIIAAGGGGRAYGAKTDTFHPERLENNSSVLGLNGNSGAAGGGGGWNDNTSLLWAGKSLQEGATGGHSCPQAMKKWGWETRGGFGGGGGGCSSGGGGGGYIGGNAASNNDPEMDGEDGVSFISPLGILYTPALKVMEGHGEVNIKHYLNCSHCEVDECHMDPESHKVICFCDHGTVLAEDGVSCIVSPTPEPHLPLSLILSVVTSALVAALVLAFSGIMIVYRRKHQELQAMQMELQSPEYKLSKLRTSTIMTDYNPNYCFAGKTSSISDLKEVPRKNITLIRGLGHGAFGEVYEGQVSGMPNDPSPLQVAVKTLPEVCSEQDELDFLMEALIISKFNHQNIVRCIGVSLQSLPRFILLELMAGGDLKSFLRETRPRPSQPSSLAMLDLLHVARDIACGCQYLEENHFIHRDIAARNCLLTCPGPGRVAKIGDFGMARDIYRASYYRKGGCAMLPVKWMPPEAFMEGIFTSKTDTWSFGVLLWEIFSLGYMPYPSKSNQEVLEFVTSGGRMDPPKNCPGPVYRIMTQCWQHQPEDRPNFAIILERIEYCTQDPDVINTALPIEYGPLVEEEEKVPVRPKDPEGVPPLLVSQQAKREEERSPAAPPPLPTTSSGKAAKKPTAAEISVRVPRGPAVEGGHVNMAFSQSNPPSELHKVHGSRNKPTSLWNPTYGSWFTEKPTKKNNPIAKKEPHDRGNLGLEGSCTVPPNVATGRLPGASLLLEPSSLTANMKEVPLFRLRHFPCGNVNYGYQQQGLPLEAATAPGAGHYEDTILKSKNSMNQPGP

[15] = target: Receptor-type tyrosine-protein kinase FLT3 (Homo sapiens) (UniProt P36888); assay: Inhibition of recombinant N-terminal GST-fusion protein tagged human FLT3 cytoplasmic domain (564 to 993 residues) expressed in baculovirus expression system assessed as decrease in fluorescence labelled Srctide phosphorylation at 200 nM by off-chip mobility shift assay relative to control
[16] = target: Macrophage colony-stimulating factor 1 receptor (Homo sapiens) (UniProt P07333); assay: Inhibition of recombinant N-terminal GST-fusion protein tagged human FMS cytoplasmic domain (538 to 972 residues) expressed in baculovirus expression system assessed as decrease in fluorescence labelled Srctide phosphorylation at 200 nM by off-chip mobility shift assay relative to control
[17] = target: Mast/stem cell growth factor receptor Kit (Homo sapiens) (UniProt P10721); assay: Inhibition of recombinant N-terminal GST-fusion protein tagged human KIT cytoplasmic domain (544 to 976 residues) expressed in baculovirus expression system assessed as decrease in fluorescence labelled Srctide phosphorylation at 200 nM by off-chip mobility shift assay relative to control
[18] = target: Protein-tyrosine kinase 2-beta (Homo sapiens) (UniProt Q14289); assay: Inhibition of recombinant N-terminal GST-fusion protein tagged human full length PYK2 (1 to 967 residues) expressed in baculovirus expression system assessed as decrease in fluorescence labelled Blk/Lyntide phosphorylation at 200 nM by off-chip mobility shift assay relative to control
[19] = target: Proto-oncogene tyrosine-protein kinase ROS (Homo sapiens) (UniProt P08922); assay: Inhibition of recombinant N-terminal GST-fusion protein tagged human ROS1 cytoplasmic domain (1883 to 2347 residues) expressed in baculovirus expression system assessed as decrease in fluorescence labelled IRS1 phosphorylation at 200 nM by off-chip mobility shift assay relative to control
[20] = target: Tyrosine-protein kinase SYK (Homo sapiens) (UniProt P43405); assay: Inhibition of recombinant N-terminal GST-fusion protein tagged human full length SYK (1 to 635 residues) expressed in baculovirus expression system assessed as decrease in fluorescence labelled Blk/Lyntide phosphorylation at 200 nM by off-chip mobility shift assay relative to control
[21] = target: High affinity nerve growth factor receptor (Homo sapiens) (UniProt P04629); assay: Inhibition of recombinant N-terminal GST-fusion protein tagged human TRKA cytoplasmic domain (436 to 790 residues) expressed in baculovirus expression system assessed as decrease in fluorescence labelled CSKtide phosphorylation at 200 nM by off-chip mobility shift assay relative to control
Sequence of High affinity nerve growth factor receptor (Homo sapiens) (P04629 33-796 limits assumed): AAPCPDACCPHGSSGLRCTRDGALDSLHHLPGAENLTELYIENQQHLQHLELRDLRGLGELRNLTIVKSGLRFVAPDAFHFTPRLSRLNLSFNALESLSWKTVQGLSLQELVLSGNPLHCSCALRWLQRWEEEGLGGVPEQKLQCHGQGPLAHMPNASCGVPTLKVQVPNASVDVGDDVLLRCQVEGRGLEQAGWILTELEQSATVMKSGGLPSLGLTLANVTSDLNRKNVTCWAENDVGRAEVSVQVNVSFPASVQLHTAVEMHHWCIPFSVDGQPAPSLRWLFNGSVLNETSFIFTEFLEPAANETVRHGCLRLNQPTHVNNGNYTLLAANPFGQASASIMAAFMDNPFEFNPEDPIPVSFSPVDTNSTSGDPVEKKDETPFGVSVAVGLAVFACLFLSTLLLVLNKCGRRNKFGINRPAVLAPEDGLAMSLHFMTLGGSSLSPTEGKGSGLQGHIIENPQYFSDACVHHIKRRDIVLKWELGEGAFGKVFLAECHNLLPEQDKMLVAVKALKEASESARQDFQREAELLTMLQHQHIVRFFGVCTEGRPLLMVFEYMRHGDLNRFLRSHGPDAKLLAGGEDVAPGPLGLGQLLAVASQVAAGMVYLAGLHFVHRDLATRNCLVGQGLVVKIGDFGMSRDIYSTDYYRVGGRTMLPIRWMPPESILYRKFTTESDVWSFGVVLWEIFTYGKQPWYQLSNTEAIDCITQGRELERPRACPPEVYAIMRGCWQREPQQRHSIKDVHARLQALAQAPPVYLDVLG

[22] = target: CDK2/Cyclin A2 (Homo sapiens) (UniProt P24941+P20248); assay: Inhibition of recombinant human full length N-terminal GST-tagged CDK2 (1 to 298 residues)/GST-tagged CyclinA2 (1 to 432 residues) expressed in baculovirus expression system assessed as decrease in fluorescence labelled modified histone H1 phosphorylation at 200 nM by off-chip mobility shift assay relative to control
[23] = target: Serine/threonine-protein kinase Chk2 (Homo sapiens) (UniProt O96017); assay: Inhibition of recombinant N-terminal GST-fusion protein tagged human full length CHK2 (1 to 543 residues) expressed in baculovirus expression system assessed as decrease in fluorescence labelled CHKtide phosphorylation at 200 nM by off-chip mobility shift assay relative to control
Sequence of Serine/threonine-protein kinase Chk2 (Homo sapiens) (O96017 whole entry, the tested form may be a part): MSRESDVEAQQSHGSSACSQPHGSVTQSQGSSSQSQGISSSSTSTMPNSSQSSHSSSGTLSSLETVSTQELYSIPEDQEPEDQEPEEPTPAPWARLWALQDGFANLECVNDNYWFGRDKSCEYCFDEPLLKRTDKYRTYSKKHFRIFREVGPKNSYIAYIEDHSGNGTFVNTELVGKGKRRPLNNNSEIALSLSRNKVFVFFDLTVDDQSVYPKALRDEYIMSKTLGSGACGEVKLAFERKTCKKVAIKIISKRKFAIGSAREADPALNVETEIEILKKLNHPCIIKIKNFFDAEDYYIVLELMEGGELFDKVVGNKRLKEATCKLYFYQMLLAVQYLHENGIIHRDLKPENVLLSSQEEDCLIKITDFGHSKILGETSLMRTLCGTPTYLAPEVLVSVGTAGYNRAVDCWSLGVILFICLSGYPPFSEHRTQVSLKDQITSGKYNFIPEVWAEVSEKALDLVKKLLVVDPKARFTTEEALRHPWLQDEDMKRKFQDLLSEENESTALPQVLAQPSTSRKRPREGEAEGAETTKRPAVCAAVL

[24] = target: Mitogen-activated protein kinase kinase kinase kinase 4 (Homo sapiens) (UniProt O95819); assay: Inhibition of recombinant N-terminal GST-fusion protein tagged human HGK catalytic domain (1 to 328 residues) expressed in baculovirus expression system assessed as decrease in fluorescence labelled Moesin-derived phosphorylation at 200 nM by off-chip mobility shift assay relative to control
Sequence of Mitogen-activated protein kinase kinase kinase kinase 4 (Homo sapiens) (O95819 2-1239 limits assumed): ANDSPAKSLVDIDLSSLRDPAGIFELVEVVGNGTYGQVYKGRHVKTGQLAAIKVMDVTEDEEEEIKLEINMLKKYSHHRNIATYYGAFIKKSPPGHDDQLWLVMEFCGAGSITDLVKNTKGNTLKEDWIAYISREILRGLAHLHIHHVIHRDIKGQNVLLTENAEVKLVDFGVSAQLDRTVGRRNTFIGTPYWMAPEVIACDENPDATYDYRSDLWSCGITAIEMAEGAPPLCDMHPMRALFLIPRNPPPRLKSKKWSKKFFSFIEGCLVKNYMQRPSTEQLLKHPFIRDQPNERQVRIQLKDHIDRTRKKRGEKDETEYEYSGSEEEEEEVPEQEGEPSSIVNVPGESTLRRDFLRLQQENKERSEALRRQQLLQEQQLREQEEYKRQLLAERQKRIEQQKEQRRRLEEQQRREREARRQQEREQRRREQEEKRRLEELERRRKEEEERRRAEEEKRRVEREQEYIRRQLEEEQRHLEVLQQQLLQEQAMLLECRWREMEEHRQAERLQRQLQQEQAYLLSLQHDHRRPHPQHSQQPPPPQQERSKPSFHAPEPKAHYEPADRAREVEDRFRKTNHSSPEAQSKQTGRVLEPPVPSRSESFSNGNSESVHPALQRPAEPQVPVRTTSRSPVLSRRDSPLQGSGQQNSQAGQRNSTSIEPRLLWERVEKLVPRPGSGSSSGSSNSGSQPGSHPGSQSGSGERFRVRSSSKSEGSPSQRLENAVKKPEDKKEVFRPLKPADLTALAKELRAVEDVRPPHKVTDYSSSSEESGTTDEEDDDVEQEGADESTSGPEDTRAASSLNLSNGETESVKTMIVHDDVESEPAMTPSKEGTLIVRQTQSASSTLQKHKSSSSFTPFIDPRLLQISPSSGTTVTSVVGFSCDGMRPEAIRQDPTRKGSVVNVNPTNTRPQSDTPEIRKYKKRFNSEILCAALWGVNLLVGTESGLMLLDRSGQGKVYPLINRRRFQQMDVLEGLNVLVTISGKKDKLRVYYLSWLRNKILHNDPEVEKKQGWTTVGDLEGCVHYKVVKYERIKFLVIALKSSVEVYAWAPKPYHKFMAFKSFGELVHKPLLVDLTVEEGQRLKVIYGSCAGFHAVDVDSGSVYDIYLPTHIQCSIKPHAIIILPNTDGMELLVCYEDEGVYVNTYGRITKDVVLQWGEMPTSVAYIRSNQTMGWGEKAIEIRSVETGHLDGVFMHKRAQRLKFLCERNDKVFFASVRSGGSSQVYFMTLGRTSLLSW

[25] = target: T2, Interleukin-1 receptor-associated kinase 4 (Homo sapiens) (UniProt Q9NWZ3); assay: Inhibition of recombinant N-terminal GST-fusion protein tagged human full length IRAK4 (1 to 460 residues) expressed in baculovirus expression system assessed as decrease in fluorescence labelled IRAK1 phosphorylation at 200 nM by off-chip mobility shift assay relative to control
T2 sequence (whole entry): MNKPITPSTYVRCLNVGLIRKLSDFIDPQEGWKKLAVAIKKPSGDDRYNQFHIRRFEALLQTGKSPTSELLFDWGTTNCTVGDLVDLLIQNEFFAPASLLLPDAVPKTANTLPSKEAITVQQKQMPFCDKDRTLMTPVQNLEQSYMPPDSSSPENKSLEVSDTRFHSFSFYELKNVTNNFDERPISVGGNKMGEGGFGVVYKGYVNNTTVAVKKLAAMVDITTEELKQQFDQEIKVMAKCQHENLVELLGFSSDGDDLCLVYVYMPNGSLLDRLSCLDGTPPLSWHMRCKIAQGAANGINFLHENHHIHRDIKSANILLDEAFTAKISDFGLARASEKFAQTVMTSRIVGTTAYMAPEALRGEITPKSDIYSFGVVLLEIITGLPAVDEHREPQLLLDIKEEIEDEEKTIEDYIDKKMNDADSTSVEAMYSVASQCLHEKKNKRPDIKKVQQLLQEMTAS

[26] = target: Mitogen-activated protein kinase kinase kinase 9 (Homo sapiens) (UniProt P80192); assay: Inhibition of recombinant N-terminal GST-fusion protein tagged human MLK1 catalytic domain (110 to 422 residues) expressed in baculovirus expression system assessed as decrease in GST-labelled MAP2K7 phosphorylation at 200 nM by HRP-labelled anti-rabbit antibody based ELISA method relative to control
[27] = target: T3, Testis-specific serine/threonine-protein kinase 1 (Homo sapiens) (UniProt Q9BXA7); assay: Inhibition of recombinant N-terminal GST fusion protein tagged human full length TSSK1 (1 to 367 residues) expressed in baculovirus expression system assessed as decrease in fluorescence labelled GS peptide phosphorylation at 200 nM by off-chip mobility shift assay relative to control
T3 sequence (whole entry): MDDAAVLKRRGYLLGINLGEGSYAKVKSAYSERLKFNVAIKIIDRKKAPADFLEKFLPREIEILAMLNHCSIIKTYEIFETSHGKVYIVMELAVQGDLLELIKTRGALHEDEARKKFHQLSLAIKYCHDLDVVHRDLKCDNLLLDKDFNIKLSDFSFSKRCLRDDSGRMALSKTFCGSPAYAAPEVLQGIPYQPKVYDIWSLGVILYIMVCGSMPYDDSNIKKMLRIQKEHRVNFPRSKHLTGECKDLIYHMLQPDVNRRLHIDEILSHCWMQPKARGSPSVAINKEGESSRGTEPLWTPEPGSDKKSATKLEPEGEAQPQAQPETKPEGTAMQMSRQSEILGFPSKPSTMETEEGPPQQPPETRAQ

[28] = target: Tyrosine-protein kinase Fes/Fps (Homo sapiens) (UniProt P07332); assay: Inhibition of recombinant N-terminal GST fusion protein tagged human full length FES (1 to 413/416 to 822 residues) expressed in baculovirus expression system assessed as decrease in fluorescence labelled Srctide phosphorylation at 200 nM by off-chip mobility shift assay relative to control
[29] = target: T1, Tyrosine-protein kinase Fer; assay: Inhibition of recombinant N-terminal GST-tagged human full length FER (1 to 822 residues) expressed in baculovirus expression system decrease in fluorescence labelled Srctide phosphorylation at 200 nM by off-chip mobility shift assay relative to control
Target sequence in this assay (P16591 whole entry, looked up, the tested form may be a part): as the sequence (P16591 whole entry, the tested form may be a part) above

Compound: Cc1cccc(Nc2nc(NC3CCCCC3N)cc3cn[nH]c(=O)c23)c1 (racemic)
- GI50 at 72 h [1]: 1500 nM

Compound: Cc1cccc(Nc2nc(NC3CCCCC3N)cc3c2C(=O)NCC3)c1 (racemic)
- GI50 at 72 h [1]: 4300 nM

Compound: Cc1cccc(Nc2nc(NC3CCCCC3N)cc3cc[nH]c(=O)c23)c1 (racemic)
- GI50 at 72 h [1]: 1920 nM

Compound: Cc1cccc(Nc2nc(NC3CCCCC3N)c(Cl)c3cn[nH]c(=O)c23)c1 (racemic)
- GI50 at 72 h [1]: 1500 nM

Compound: N#Cc1cc2c(N)nn(Cc3ccccc3)c2nc1NC1CCCCC1N (racemic)
- IC50 [2]: > 4 µM
- GI50 at 72 h [1]: > 5000 nM
- GI50 [3]: > 4000 nM

Compound: Cc1cccc(Nc2nc(N[C@@H]3CCCC[C@@H]3N)c(C#N)cc2C(N)=O)c1
- remaining at 0.5 h, 1 µM [4]: 100%
- solubility [5]: 35 µg/mL (≈ 96 µM)
- fraction unbound at 4 h, 10 ug/mL [6]: 0.01
- Papp at 24 h, 5 µM [7]: 16 ×10⁻⁶ cm/s
- clearance [8]: 12 mL/min/kg
- AUC at 24 h [9]: 2400 ng·h/mL
- Cmax [10]: 420 ng/mL
- bioavailability [11]: 17%
- solubility [12]: 49 µg/mL (≈ 134 µM)

Compound: Cc1cccc(Nc2nc(N[C@@H]3CCCC[C@@H]3N)c(C#N)c3cn[nH]c(=O)c23)c1
- IC50 [2]: 0.00049 µM
- GI50 at 72 h [1]: 220 nM
- remaining at 0.5 h, 1 µM [4]: 96%
- solubility [5]: 0.9 µg/mL (≈ 2.31 µM)
- fraction unbound at 4 h, 10 ug/mL [6]: 0.01
- Papp at 24 h, 5 µM [7]: > 50 ×10⁻⁶ cm/s
- clearance [8]: 12 mL/min/kg
- AUC at 24 h [9]: 4800 ng·h/mL
- Cmax [10]: 360 ng/mL
- bioavailability [11]: 34%
- Activity (BaF3): Dose-dependent effect
- Activity [13]: Non-Toxic
- Cp(f) (Mus musculus): 3.1 nM
- inhibition [14]: > 90%
- inhibition [15]: > 90%
- inhibition [16]: > 90%
- inhibition [17]: > 90%
- inhibition [18]: > 90%
- inhibition [19]: > 90%
- inhibition [20]: > 90%
- inhibition [21]: > 90%
- inhibition [22]: > 90%
- inhibition [23]: > 90%
- inhibition [24]: > 90%
- inhibition [25]: > 90%
- inhibition [26]: > 90%
- inhibition [27]: > 90%
- inhibition [28]: > 90%
- solubility [12]: 2.1 µg/mL (≈ 5.39 µM)
- inhibition [29]: > 90%
- GI50 [3]: 1.9 nM

More lines, now with the values ahead:

- IC50 [2]: > 1.3 µM
Compound: Cc1cccc(-n2c(=O)[nH]c3cc(C#N)c(N[C@@H]4CCCC[C@@H]4N)nc32)c1

- IC50 [2]: > 4 µM
Compound: Cc1cccc(Cc2nc(N[C@@H]3CCCC[C@@H]3N)c(C#N)cc2C(N)=O)c1

- IC50 [2]: > 4 µM
Compound: N#Cc1cc(C(N)=O)c(N)nc1N[C@@H]1CCCC[C@@H]1N

- IC50 [2]: > 4 µM
Compound: Cc1cccc(Nc2ccc(C#N)c(N[C@@H]3CCCC[C@@H]3N)n2)c1
